ChEMBL document CHEMBL4196210, “Depsipeptides Featuring a Neutral P1 Are Potent Inhibitors of Kallikrein-Related Peptidase 6 with On-Target Cellular Activity” (J Med Chem, 2018)
Active and inactive are the calls of the source. The rule behind the calls is not given here.

How the values were obtained:
Trypsin = Trypsin (Homo sapiens, UniProt P07477+P07478+P35030); experiment: Inhibition of trypsin (unknown origin) pre-incubated for 30 mins before N-Boc-FSR-AMC substrate addition and measured after 30 mins; format: protein assay
[1] = Stability in DMEM supplemented with 10% (v/v) fetal bovine serum at 10 uM at 37 degC assessed as half life by HPLC-MS method; format: physicochemical; conditions: cattle, DMEM with 10% (v/v) fetal bovine serum
Outline: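 Compound at 10 µM (0.2% DMSO) in DMEM with 10% FBS, 2 mM L-glutamine and 1% penicillin/streptomycin, plus 10 µM triazole internal standard, held at 37 °C. Sampled hourly to 10 h, then at 24 h, by HPLC-MS in SIM mode for parent and hydrolysis product.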

Prothrombin = Prothrombin (Homo sapiens, UniProt P00734); experiment: Inhibition of thrombin (unknown origin) pre-incubated for 30 mins before N-Boc-FSR-AMC substrate addition and measured after 30 mins
Outline: (§1)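 Inhibitor (1:2 or 1:3 dilutions) or 2% DMSO for 30 min at rt, then N-Boc-FSR-AMC at 20 µM final. Fluorescence (ex 350/em 440) read every 60 s for 30 min. Slopes normalized to DMSO for dose-response; triplicates.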

Coagulation factor X = Coagulation factor X (Homo sapiens, UniProt P00742); experiment: Inhibition of factor 10a (unknown origin) pre-incubated for 30 mins before N-Boc-FSR-AMC substrate addition and measured after 30 mins; outline: as §1
Kallikrein-6 [2] = biological target: T1, Kallikrein-6 (Homo sapiens, UniProt Q92876); experiment: Inhibition of recombinant human KLK6 assessed as Kinact/Ki ratio using Boc-QAR-AMC substrate
Kallikrein-14 = biological target: T2, Kallikrein-14 (Homo sapiens, UniProt Q9P0G3); experiment: Inhibition of KLK14 (unknown origin) expressed in Pichia pastoris pre-incubated for 10 mins before Boc-ValProArg-AMC substrate addition and measured after 30 mins by fluorescence based assay
T2 sequence (Q9P0G3 whole entry): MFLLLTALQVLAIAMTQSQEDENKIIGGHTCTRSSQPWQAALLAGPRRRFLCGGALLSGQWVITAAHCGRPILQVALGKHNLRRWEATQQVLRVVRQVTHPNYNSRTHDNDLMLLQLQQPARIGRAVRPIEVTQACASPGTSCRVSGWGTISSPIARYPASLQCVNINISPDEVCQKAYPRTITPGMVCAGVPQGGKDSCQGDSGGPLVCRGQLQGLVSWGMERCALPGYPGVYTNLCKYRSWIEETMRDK

Kallikrein-8 = biological target: T3, Kallikrein-8 (Homo sapiens, UniProt O60259); experiment: Inhibition of KLK8 (unknown origin) expressed in Pichia pastoris pre-incubated for 10 mins before Boc-ValProArg-AMC substrate addition and measured after 30 mins by fluorescence based assay
T3 sequence (O60259 whole entry): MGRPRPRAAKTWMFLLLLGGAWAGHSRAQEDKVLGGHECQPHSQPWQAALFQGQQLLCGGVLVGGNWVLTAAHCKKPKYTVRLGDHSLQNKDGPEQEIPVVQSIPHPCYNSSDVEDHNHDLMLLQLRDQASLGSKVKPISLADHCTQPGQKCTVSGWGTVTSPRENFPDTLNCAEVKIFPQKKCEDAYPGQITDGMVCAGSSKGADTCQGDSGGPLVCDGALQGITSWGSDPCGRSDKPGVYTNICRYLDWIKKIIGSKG

Kallikrein-7 = Kallikrein-7 (Homo sapiens, UniProt P49862); experiment: Inhibition of KLK7 (unknown origin) expressed in Pichia pastoris pre-incubated for 10 mins before Leu-Leu-Val-Tyr-AMC substrate addition and measured after 30 mins by fluorescence based assay
Outline: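 KLK7 at 33 nM final in 100 mM phosphate, 0.01% Tween-20, pH 8.5, with inhibitor (1:3 dilutions) or 2% DMSO for 10 min at rt. Reaction started with Leu-Leu-Val-Tyr-AMC at 500 µM final. Fluorescence (ex 380/em 460) read every 60 s for 30 min. Triplicates.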

Kallikrein-5 = biological target: T4, Kallikrein-5 (Homo sapiens, UniProt Q9Y337); experiment: Inhibition of KLK5 (unknown origin) expressed in Pichia pastoris pre-incubated for 10 mins before Boc-ValProArg-AMC substrate addition and measured after 30 mins by fluorescence based assay
T4 sequence (Q9Y337 whole entry): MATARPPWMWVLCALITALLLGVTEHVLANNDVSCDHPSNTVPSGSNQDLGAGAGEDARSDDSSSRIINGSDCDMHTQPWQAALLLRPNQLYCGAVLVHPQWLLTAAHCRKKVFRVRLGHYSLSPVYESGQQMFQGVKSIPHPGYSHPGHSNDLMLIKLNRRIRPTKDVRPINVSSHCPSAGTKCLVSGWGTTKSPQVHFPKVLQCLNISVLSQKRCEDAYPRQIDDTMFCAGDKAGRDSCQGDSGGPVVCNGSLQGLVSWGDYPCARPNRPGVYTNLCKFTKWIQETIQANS

Kallikrein-13 = biological target: T5, Kallikrein-13 (Homo sapiens, UniProt Q9UKR3); experiment: Inhibition of KLK13 (unknown origin) expressed in Pichia pastoris pre-incubated for 10 mins before Boc-ValProArg-AMC substrate addition and measured after 30 mins by fluorescence based assay
T5 sequence (Q9UKR3 whole entry): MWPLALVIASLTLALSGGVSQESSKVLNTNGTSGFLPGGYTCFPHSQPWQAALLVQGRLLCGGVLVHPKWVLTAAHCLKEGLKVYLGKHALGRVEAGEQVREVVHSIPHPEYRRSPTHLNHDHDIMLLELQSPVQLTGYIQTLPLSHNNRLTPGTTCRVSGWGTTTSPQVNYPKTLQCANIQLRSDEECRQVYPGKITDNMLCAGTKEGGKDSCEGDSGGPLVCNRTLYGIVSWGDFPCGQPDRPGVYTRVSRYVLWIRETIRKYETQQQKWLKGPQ

Kallikrein-6 [3] = biological target: T1, Kallikrein-6; experiment: Inhibition of human KLK6 expressed in baculovirus/insect cell line system using Abz-KLRSSKQ-EDDnp substrate
Kallikrein-6 [4] = biological target: T1, Kallikrein-6; experiment: Inhibition of KLK6 in human FaDu cells assessed as reduction in cell proliferation at 300 nM incubated for 48 hrs by BrdU incorporation assay; format: cell-based
Outline: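 FaDu cells treated daily for 48 h. Proliferation read as BrdU incorporation; average of 5 independent experiments ± standard deviation.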

Sequence of Coagulation factor X (P00742 41-179 limits assumed): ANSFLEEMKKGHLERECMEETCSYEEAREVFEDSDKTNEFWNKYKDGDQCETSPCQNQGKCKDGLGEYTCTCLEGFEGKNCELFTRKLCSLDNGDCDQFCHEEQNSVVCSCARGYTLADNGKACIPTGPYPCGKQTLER
Sequence of Coagulation factor X (P00742 235-488 limits assumed): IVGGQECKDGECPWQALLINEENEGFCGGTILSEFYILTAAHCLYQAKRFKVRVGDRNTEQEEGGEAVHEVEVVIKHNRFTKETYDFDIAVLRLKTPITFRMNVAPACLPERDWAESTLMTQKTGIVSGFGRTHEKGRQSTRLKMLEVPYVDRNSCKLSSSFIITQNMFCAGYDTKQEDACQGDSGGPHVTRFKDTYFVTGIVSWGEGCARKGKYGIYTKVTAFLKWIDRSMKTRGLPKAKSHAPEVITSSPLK
Sequence of Kallikrein-7 (P49862 whole entry): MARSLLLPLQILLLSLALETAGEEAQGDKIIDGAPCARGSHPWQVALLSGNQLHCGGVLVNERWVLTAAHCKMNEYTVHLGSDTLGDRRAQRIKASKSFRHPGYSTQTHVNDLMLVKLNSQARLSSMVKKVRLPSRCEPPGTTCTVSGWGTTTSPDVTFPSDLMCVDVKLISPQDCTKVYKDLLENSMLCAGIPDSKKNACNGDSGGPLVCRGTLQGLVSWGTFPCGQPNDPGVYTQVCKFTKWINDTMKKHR

Compound | IC50 (Trypsin) [µM] | further results
Cc1nn(-c2ccccc2)cc1NC(=O)CNC(=O)Cc1c(C)[nH]c2ccccc12 | > 200 | –
Cc1nn(-c2ccccc2)c(C)c1NC(=O)COC(=O)Cc1c(C)n(C)c2ccccc12 | > 200 | –
C#Cc1ccc2[nH]c(C)c(CC(=O)OCC(=O)Nc3c(C)nn(-c4ccccc4)c3C)c2c1 | 26 | –
Cc1nn(-c2ccccc2)c(C)c1NC(=O)COC(=O)Cn1c(C)cc2ccccc21 | 38 to 70 | half-life at 10 µM [1]: 33.6 min; IC50 (Prothrombin): > 200 µM; IC50 (Coagulation factor X): > 200 µM
Cc1nn(-c2ccccc2)c(C)c1NC(=O)COC(=O)Cc1c(C)[nH]c2cccnc12 | 61 | –
Cc1nn(-c2ccccc2)c(C)c1NC(=O)COC(=O)Cn1c(C)nc2ccccc21 | > 200 | –
Cc1nn(-c2ccccc2)c(C)c1NC(=O)COC(=O)Cc1c[nH]c2ccccc12 | 150 | half-life at 10 µM [1]: 27 min
Cc1nn(-c2ccccc2)c(C)c1NC(=O)COC(=O)Cn1cnc2ccccc2c1=O | > 200 | IC50 (Prothrombin): > 200 µM; IC50 (Coagulation factor X): > 200 µM
Cc1[nH]c2ccccc2c1CC(=O)OCC(=O)Nc1cncnc1 | > 200 | –
Cc1nn(-c2ccccc2)c(C)c1NC(=O)COC(=O)Cn1c(=O)oc2ccccc21 | 190 | IC50 (Prothrombin): > 200 µM; IC50 (Coagulation factor X): > 200 µM
Cc1nn(-c2ccccc2)c(C)c1NC(=O)C(NC(=O)Cc1c(C)[nH]c2ccccc12)C(F)(F)F (centres undefined) | > 200 | –
C#Cc1[nH]c2ccccc2c1CC(=O)OCC(=O)Nc1c(C)nn(-c2ccccc2)c1C | > 200 | –
Cc1nn(-c2ccccc2)c(C)c1NC(=O)C(OC(=O)Cc1c(C)[nH]c2ccccc12)C(F)(F)F (centres undefined) | 0.38 | half-life at 10 µM [1]: 25.5 min
O=C(Oc1cc(Cl)ccc1Cl)c1cc2cc(Cl)ccc2oc1=O | – | Ratio (Kallikrein-6 [2]): 131 M⁻¹ s⁻¹
Cc1nn(C)c(C)c1NC(=O)CNC(=O)Cc1c(C)[nH]c2cccnc12 | > 50 | –
C#Cc1cccc2[nH]c(C)c(CC(=O)OCC(=O)Nc3c(C)nn(-c4ccccc4)c3C)c12 | > 50 | –
Cc1nn(-c2ccccc2)c(C)c1NC(=O)C(OC(=O)C(C)c1c(C)[nH]c2ccccc12)C(F)(F)F (centres undefined) | 61 | half-life at 10 µM [1]: 101 min
Cc1nn(-c2ccccc2)c(C)c1NC(=O)COC(=O)C(c1c(C)[nH]c2ccccc12)C(F)(F)F (centres undefined) | > 200 | –
Cc1[nH]c2ccccc2c1CC(=O)NCC(=O)Nc1cnn(-c2ccccc2)c1C | 34 | –
Cc1nn(-c2ccccc2)c(C)c1NC(=O)COC(=O)CCc1c(C)[nH]c2ccccc12 | > 200 | –
Cc1nn(-c2ccccc2)c(C)c1NC(=O)COC(=O)Cc1c(C)[nH]c2cc(C(=N)N)ccc12 | < 0.001 | half-life at 10 µM [1]: 79.2 min; IC50 (Kallikrein-14): 8 nM; IC50 (Kallikrein-8): 210 nM; IC50 (Kallikrein-7): > 500 nM; IC50 (Kallikrein-5): 130 nM; IC50 (Kallikrein-13): > 500 nM

Compound | IC50 (Trypsin) [µM] | further results
NCc1ccc(NC(=O)c2c([O-])ccc[n+]2Cc2nccn2Cc2ccccc2)cc1 | 0.18 | IC50 (Prothrombin): > 50 µM; IC50 (Coagulation factor X): > 50 µM
Cc1nn(-c2ccccc2)c(C)c1NC(=O)COC(=O)Cn1c(C)csc1=O | > 200 | IC50 (Prothrombin): > 200 µM; IC50 (Coagulation factor X): > 200 µM
Cc1nn(-c2ccccc2)c(C)c1NC(=O)COC(=O)Cc1c(C)[nH]c2ncccc12 | > 200 | –
Cc1nn(-c2ccccc2)c(C)c1NC(=O)COC(=O)Cc1c(C)[nH]c2cnccc12 | 0.33 | –
Cc1nn(-c2ccccc2)c(C)c1NC(=O)COC(=O)C(C)(C)c1c(C)[nH]c2ccccc12 | > 200 | –
Cc1nn(-c2ccccc2)c(C)c1NC(=O)COC(=O)Cc1c(C(C)C)[nH]c2ccccc12 | > 200 | –
Cc1[nH]c2ccccc2c1CC(=O)OCC(=O)Nc1ccc(N2CCOCC2)cc1 | > 200 | –
Cc1nn(-c2ccccc2)c(C)c1NC(=O)COC(=O)Cc1c(C)[nH]c2ccc(C(=N)N)cc12 | 19 | –
Cc1nn(-c2ccccc2)c(C)c1NC(=O)COC(=O)c1c(C)[nH]c2ccccc12 | > 200 | –
C#Cc1ccc2c(CC(=O)OCC(=O)Nc3c(C)nn(-c4ccccc4)c3C)c(C)[nH]c2c1 | 24 | –
Cc1nn(-c2ccccc2)c(C)c1NC(=O)COC(=O)Cc1c(C)[nH]c2cccc(Cl)c12 | > 200 | –
CC(C)C[C@H](NC(=O)[C@H](CCCNC(=N)N)NC(=O)c1ccc(Cl)cc1)C(N)=O | – | Ki (Kallikrein-6 [3]): 1500 nM
Cc1nn(-c2ccccc2)c(C)c1NC(=O)CNC(=O)Cc1c(C)[nH]c2cc(C(=N)N)ccc12 | 2.5 | –
Cc1nn(-c2ccccc2)c(C)c1NC(=O)COC(=O)Cc1c(C)[nH]c2ccc(Cl)cc12 | 34 | –
Cc1nn(-c2ccccc2)c(C)c1NC(=O)COC(=O)Cc1ccccc1 | > 200 | IC50 (Prothrombin): > 200 µM; IC50 (Coagulation factor X): > 200 µM
Cc1nn(-c2ccccc2)c(C)c1NC(=O)COC(=O)C(C)c1c(C)[nH]c2ccccc12 (centres undefined) | > 200 | half-life at 10 µM [1]: 912 min
Cc1[nH]c2cccnc2c1CC(=O)NCC(=O)Nc1onc(-c2ccccc2)c1C | 50 | –
Cc1nn(-c2ccccc2)c(C)c1NC(=O)CCOC(=O)Cc1c(C)[nH]c2ccccc12 | > 200 | –
Cc1nn(-c2ccccc2)c(C)c1NC(=O)COC(=O)Nc1c(C)[nH]c2ccccc12 | – | Activity (Kallikrein-6 [4]): inactive
Cc1nn(-c2ccccc2)c(C)c1NC(=O)COC(=O)Cc1c(C)[nH]c2ccncc12 | 25 | –
